# ChEMBL document CHEMBL4190402, “Development of a Novel Human Parathyroid Hormone Receptor 1 (hPTHR1) Agonist (CH5447240), a Potent and Orally Available Small Molecule for Treatment of Hypoparathyroidism” (J Med Chem, 2018)
# Active and inactive are the calls of the source. No cut-off for these calls is given here.
# How the values were obtained:
# [1] = test system: Rattus norvegicus; assay: In vivo agonist activity at PTHR1 in Crl:CD(SD) rat TPTX model assessed as increase in serum calcium levels at 9 nmol/kg, sc administered as single dose measured after 24 hrs by o-cresolphthalein complexone method; format: functional, organism-based
# Method in brief: (§1)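 Female 6-week-old Crl:CD(SD) rats after surgical TPTX; those with serum Ca <8.0 mg/dl at day 5 were used, and treatment began day 6. Single sc dose of hPTH(1-34) at 9 nmol/kg, or phosphate-citrate buffer pH 6.0 vehicle, n=5 per group. Jugular blood taken under isoflurane before dosing and at 0.5–24 h. Serum Ca measured by o-CPC, Pi by xanthine oxidase. Mean ± SEM.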
# [2] = test system: Rattus norvegicus; assay: In vivo agonist activity at PTHR1 in Crl:CD(SD) rat TPTX model assessed as decrease in serum phosphorus levels 9 nmol/kg, sc administered as single dose measured after 24 hrs by xanthine oxidase method; format: functional, organism-based; method in brief: as §1
# [3] = Volume of distribution at steady state in Crl:CD/SD IGS, CRJ rat at 3 mg/kg, iv by LC-MS/MS analysis; format: ADME, organism-based; details: in vivo, read-out: Vdss
# Method in brief: (§2)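 Female 5-week-old rats, two per dose group, given 3 mg/kg orally or intravenously. Oral blood samples at 15 and 30 min, 1, 2, 4 and 6 h; intravenous sample at 3 min. Plasma drug measured by LC-MS/MS (detection limit 0.3 ng/ml). Parameters derived by noncompartmental analysis; mean of n=2.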
# [4] = AUC (infinity) in Crl:CD/SD IGS, CRJ rat at 3 mg/kg, po by LC-MS/MS analysis; format: ADME, organism-based; parameters: dose 3 mg/kg, time infinity, route oral; details: in vivo; method in brief: as §2
# [5] = molecular target: T1, Parathyroid hormone/parathyroid hormone-related peptide receptor (Homo sapiens) (UniProt Q03431); assay: Ratio of IC50 for displacement of 125I-PTH (1 to 15 residues) from human PTHR1 expressed in African green monkey COS7 cell membranes to EC50 for agonist activity at human PTHR1 expressed in HKRKB7 cells assessed as accumulation of intracellular cAMP; format: functional
# T1 sequence (whole entry): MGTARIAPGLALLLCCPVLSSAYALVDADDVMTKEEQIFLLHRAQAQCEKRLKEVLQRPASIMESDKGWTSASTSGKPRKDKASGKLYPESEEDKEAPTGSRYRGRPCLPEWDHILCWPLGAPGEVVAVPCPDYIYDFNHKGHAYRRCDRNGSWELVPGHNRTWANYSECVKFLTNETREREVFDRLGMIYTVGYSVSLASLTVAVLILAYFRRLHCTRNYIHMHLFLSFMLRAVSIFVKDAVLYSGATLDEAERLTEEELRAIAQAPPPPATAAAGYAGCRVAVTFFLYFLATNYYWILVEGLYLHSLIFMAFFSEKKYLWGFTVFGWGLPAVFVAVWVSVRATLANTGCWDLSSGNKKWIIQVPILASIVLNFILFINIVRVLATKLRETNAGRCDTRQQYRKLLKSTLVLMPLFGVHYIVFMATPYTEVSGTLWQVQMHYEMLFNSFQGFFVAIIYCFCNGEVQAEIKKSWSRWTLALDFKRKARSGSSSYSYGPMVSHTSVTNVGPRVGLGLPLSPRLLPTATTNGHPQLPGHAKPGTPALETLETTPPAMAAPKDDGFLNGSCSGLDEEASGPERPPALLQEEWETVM
# [6] = Half life in Crl:CD/SD IGS, CRJ rat at 3 mg/kg, po by LC-MS/MS analysis; format: ADME, organism-based; details: in vivo; method in brief: as §2
# [7] = Solubility of the compound in FaSSIF at 1 mM by HPLC-UV analysis; format: physicochemical
# Method in brief: (§3)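 A 1 mM DMSO stock (50 µL) was freeze-dried, then the residue taken up in 50 mM PBS pH 6.5 or FaSSIF pH 6.5. Sonicated 10 min, shaken 2 h, centrifuged, filtered. Filtrate concentration determined by HPLC-UV against each compound's calibration curve.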
# [8] = test system: Rattus norvegicus; assay: In vivo agonist activity at PTHR1 in po dosed Crl:CD(SD) rat TPTX model assessed as increase in serum calcium levels administered as single dose measured after 24 hrs by o-cresolphthalein complexone method; format: functional, organism-based
# Method in brief: (§4)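 Female 6-week-old Crl:CD(SD) rats after surgical TPTX; those with serum Ca <8.0 mg/dl at day 5 were used, and dosing began day 6. Single oral dose of 6, 19 or 60 mg/kg, or vehicle (10% DMSO/10% Kolliphor EL in 10% HPCD/0.752% glycine buffer), n=5 per group. Jugular blood taken under isoflurane before dosing and at 0.5, 1, 2, 4, 6, 10 and 24 h. Serum Ca measured by o-CPC, Pi by xanthine oxidase.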
# [9] = Intrinsic clearance in human liver microsomes assessed per mg protein at 1 uM after 30 mins in absence of NADPH by LC-MS/MS analysis; format: ADME, microsome
# [10] = molecular target: T2, Parathyroid hormone/parathyroid hormone-related peptide receptor (Homo sapiens, UniProt Q03431); assay: (§5) Agonist activity at human PTHR1 expressed in HKRKB7 cells assessed as accumulation of intracellular cAMP after 20 mins by enzyme immunoassay; format: functional, cell-based
# T2 sequence (Q03431 whole entry): T1 sequence (whole entry)
# Method in brief: (§6)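 HKRK-B7 cells (LLC-PK1 stably expressing hPTHR1), 1.0 x 10^3 per well, seeded overnight, then exposed to serially diluted compound in McCoy's 5A with 2 mg/ml BSA, 1 mmol/l IBMX and 2 mmol/l HEPES for 20 min at 37°C. Cells washed, frozen, lysed in 50 mmol/l HCl, cAMP read by EIA.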
# [11] = molecular target: T1, Parathyroid hormone/parathyroid hormone-related peptide receptor (Homo sapiens); assay: as §5; format: functional, cell-based; method in brief: as §6
# [12] = Tmax in Crl:CD/SD IGS, CRJ rat at 3 mg/kg, po by LC-MS/MS analysis; format: ADME, organism-based; details: in vivo; method in brief: as §2
# [13] = molecular target: T2, Parathyroid hormone/parathyroid hormone-related peptide receptor; assay: Displacement of 125I-PTH (1 to 15 residues) from human PTHR1 expressed in African green monkey COS7 cell membranes at 300 uM after 90 mins by gamma counting analysis
# [14] = Cmax in Crl:CD/SD IGS, CRJ rat at 3 mg/kg, po by LC-MS/MS analysis; format: ADME, organism-based; parameters: dose 3 mg/kg, route oral; details: in vivo; method in brief: as §2
# [15] = test system: Rattus norvegicus; assay: In vivo agonist activity at PTHR1 in po dosed Crl:CD(SD) rat TPTX model assessed as decrease in serum phosphorus levels administered as single dose measured after 24 hrs by xanthine oxidase method; format: functional, organism-based; method in brief: as §4
# [16] = molecular target: hERG (KCNH2) (Homo sapiens, UniProt Q12809); assay: Inhibition of human ERG at a holding potential of -80 mV at 10 uM by automated patch clamp electrophysiology method
# [17] = molecular target: T1, Parathyroid hormone/parathyroid hormone-related peptide receptor (Homo sapiens); assay: Displacement of 125I-PTH (1 to 15 residues) from human PTHR1 expressed in African green monkey COS7 cell membranes after 90 mins by gamma counting analysis
# Method in brief: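 Competition binding on membranes from COS-7 cells expressing human PTHR1. Incubated 90 min at room temperature, vacuum-filtered and washed, filter radioactivity gamma-counted. Nonspecific binding defined with excess (1x10^4 M as printed) unlabeled PTH(1-34).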
# [18] = Clearance in Crl:CD/SD IGS, CRJ rat at 3 mg/kg, iv by LC-MS/MS analysis; format: ADME, organism-based; details: in vivo; method in brief: as §2
# [19] = Oral bioavailability in Crl:CD/SD IGS, CRJ rat at 3 mg/kg by LC-MS/MS analysis; format: ADME, organism-based; details: in vivo; method in brief: as §2
# [20] = Half life in Crl:CD/SD IGS, CRJ rat at 3 mg/kg, iv by LC-MS/MS analysis; format: ADME, organism-based; details: in vivo; method in brief: as §2
# [21] = Solubility of the compound in PBS at pH 6.5 at 1 mM by HPLC-UV analysis; format: physicochemical; method in brief: as §3
# [22] = Clearance in Crl:CD/SD IGS, CRJ rat at 3 mg/kg, po by LC-MS/MS analysis; format: ADME, organism-based; details: in vivo; method in brief: as §2
# [23] = Intrinsic clearance in human liver microsomes assessed per mg protein at 1 uM after 30 mins in presence of NADPH by LC-MS/MS analysis; format: ADME, microsome; details: read-out: CLH
# [24] = AUC (infinity) in Crl:CD/SD IGS, CRJ rat at 3 mg/kg, iv by LC-MS/MS analysis; format: ADME, organism-based; parameters: dose 3 mg/kg, route intravenous, time infinity; details: in vivo; method in brief: as §2
# [25] = test system: LLC-PK1; assay: Induction of cAMP production in porcine LLC-PK1 cells after 20 mins by enzyme immunoassay; format: functional, cell-based; details: Sus scrofa
# Method in brief: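 Counter-screen on parent LLC-PK1 cells lacking hPTHR1. Conditions match the HKRK-B7 assay: 20 min at 37°C in IBMX-containing assay medium, then cAMP read by EIA.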
# [26] = test system: Rattus norvegicus; assay: Tmax in Sprague-Dawley rat at 5 ug/kg, sc; format: ADME, organism-based; details: in vivo, 0.005 mg/kg
# [27] = Half life in Sprague-Dawley rat at 5 ug/kg, sc; format: ADME, organism-based; details: in vivo, 0.005 mg/kg
# hERG (KCNH2), sequence (Q12809 whole entry, the tested form may be a part): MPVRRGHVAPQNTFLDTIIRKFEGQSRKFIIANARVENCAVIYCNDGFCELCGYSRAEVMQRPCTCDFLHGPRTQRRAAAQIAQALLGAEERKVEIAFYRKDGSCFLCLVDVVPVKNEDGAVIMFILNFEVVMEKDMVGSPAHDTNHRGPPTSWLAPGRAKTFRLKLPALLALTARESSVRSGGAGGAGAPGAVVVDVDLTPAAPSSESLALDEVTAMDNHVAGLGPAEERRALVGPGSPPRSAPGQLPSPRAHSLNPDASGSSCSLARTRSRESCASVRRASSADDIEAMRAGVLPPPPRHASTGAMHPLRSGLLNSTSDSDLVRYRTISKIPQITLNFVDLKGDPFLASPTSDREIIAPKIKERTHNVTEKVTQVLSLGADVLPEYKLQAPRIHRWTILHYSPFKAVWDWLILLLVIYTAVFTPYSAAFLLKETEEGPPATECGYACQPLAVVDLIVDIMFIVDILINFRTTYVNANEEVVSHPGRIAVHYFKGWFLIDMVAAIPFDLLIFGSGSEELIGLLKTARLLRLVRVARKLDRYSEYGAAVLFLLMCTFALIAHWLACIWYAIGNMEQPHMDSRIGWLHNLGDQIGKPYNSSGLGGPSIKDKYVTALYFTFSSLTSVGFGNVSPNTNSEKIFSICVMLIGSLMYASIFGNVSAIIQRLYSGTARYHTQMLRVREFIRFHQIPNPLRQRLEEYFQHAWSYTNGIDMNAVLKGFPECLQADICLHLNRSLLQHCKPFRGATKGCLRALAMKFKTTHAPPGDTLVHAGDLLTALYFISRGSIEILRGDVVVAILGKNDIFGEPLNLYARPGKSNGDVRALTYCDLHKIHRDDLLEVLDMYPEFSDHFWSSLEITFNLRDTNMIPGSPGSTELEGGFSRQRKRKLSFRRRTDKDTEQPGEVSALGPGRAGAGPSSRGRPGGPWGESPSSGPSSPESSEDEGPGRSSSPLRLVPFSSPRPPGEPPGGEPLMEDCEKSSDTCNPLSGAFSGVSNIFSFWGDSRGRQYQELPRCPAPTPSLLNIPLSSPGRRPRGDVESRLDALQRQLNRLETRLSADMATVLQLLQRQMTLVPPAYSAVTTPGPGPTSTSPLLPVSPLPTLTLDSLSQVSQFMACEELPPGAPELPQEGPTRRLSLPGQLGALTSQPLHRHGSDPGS
structure (smiles),measurement,setting,value
CC[C@H](C)[C@H](NC(=O)[C@H](CCC(=O)O)NC(=O)[C@H](CO)NC(=O)[C@@H](NC(=O)[C@@H](N)CO)C(C)C)C(=O)N[C@@H](CCC(N)=O)C(=O)N[C@@H](CC(C)C)C(=O)N[C@@H](CCSC)C(=O)N[C@@H](Cc1cnc[nH]1)C(=O)N[C@@H](CC(N)=O)C(=O)N[C@@H](CC(C)C)C(=O)NCC(=O)N[C@@H](CCCCN)C(=O)N[C@@H](Cc1cnc[nH]1)C(=O)N[C@@H](CC(C)C)C(=O)N[C@@H](CC(N)=O)C(=O)N[C@@H](CO)C(=O)N[C@@H](CCSC)C(=O)N[C@@H](CCC(=O)O)C(=O)N[C@@H](CCCNC(=N)N)C(=O)N[C@H](C(=O)N[C@@H](CCC(=O)O)C(=O)N[C@@H](Cc1c[nH]c2ccccc12)C(=O)N[C@@H](CC(C)C)C(=O)N[C@@H](CCCNC(=N)N)C(=O)N[C@@H](CCCCN)C(=O)N[C@@H](CCCCN)C(=O)N[C@@H](CC(C)C)C(=O)N[C@@H](CCC(N)=O)C(=O)N[C@@H](CC(=O)O)C(=O)N[C@H](C(=O)N[C@@H](Cc1cnc[nH]1)C(=O)N[C@@H](CC(N)=O)C(=O)N[C@@H](Cc1ccccc1)C(=O)O)C(C)C)C(C)C,Activity,[1],Active
same,Activity,[2],Active
Cc1cc(N(C)C(N)=O)cc(C)c1CCS(=O)(=O)N1CCC2(CC1)N=C([C@H]1CC[C@H](C)CC1)NC2=O,Vd,[3],0.395 L/kg
same,AUC(0-inf),[4],2650 ng·h/mL
same,Ratio IC50/EC50,[5],8
same,half-life,[6],60 min
same,solubility at 1000 µM,[7]; FaSSIF,250 µg/mL
same,Activity,[8],Dose-dependent effect
same,CLint,"[9]; microsomes, 0.5 h, 1 µM",0.14 µL/min/mg
same,EC50,[10],12 µM
same,EC20,[11],3 µM
same,Tmax,[12],1 h
same,IC50,[13],93.7 µM
same,Cmax,[14],1360 ng/mL
same,Activity,[15],Dose-dependent effect
same,inhibition at 10 µM,[16],10%
same,inhibition,[17],75%
same,clearance,[18],10.4 mL/min/kg
same,bioavailability,[19],55%
same,half-life,[20],66 min
same,solubility at 1000 µM,"[21]; PBS, pH 6.5",99 µg/mL
same,CL/F,[22],19 mL/min/kg
same,microsomal CLint at 1 µM,[23],45 µL/min/mg
same,AUC(0-inf),[24],4820 ng·h/mL
same,Activity,[25],inactive
CC[C@H](C)[C@H](NC(=O)[C@H](CCC(=O)O)NC(=O)[C@H](CO)NC(=O)[C@@H](NC(=O)[C@@H](N)CO)C(C)C)C(=O)N[C@@H](CCC(N)=O)C(=O)N[C@@H](CC(C)C)C(=O)N[C@@H](CCSC)C(=O)N[C@@H](Cc1cnc[nH]1)C(=O)N[C@@H](CC(N)=O)C(=O)N[C@@H](CC(C)C)C(=O)NCC(=O)N[C@@H](CCCCN)C(=O)N[C@@H](Cc1cnc[nH]1)C(=O)N[C@@H](CC(C)C)C(=O)N[C@@H](CC(N)=O)C(=O)N[C@@H](CO)C(=O)N[C@@H](CCSC)C(=O)N[C@@H](CCC(=O)O)C(=O)N[C@@H](CCCN=C(N)N)C(=O)N[C@H](C(=O)N[C@@H](CCC(=O)O)C(=O)N[C@@H](Cc1c[nH]c2ccccc12)C(=O)N[C@@H](CC(C)C)C(=O)N[C@@H](CCCN=C(N)N)C(=O)N[C@@H](CCCCN)C(=O)N[C@@H](CCCCN)C(=O)N[C@@H](CC(C)C)C(=O)N[C@@H](CCC(N)=O)C(=O)N[C@@H](CC(=O)O)C(=O)N[C@H](C(=O)N[C@@H](Cc1cnc[nH]1)C(=O)N[C@@H](CC(N)=O)C(=O)N[C@@H](Cc1ccccc1)C(=O)O)C(C)C)C(C)C [TERIPARATIDE],Tmax,[26],15 min
same,half-life,[27],30 min
Cc1cc(N2CCNC2=O)cc(C)c1CCS(=O)(=O)N1CCC2(CC1)N=C(C1CCCCC1)NC2=O,solubility,"[7]; simulated gi fluid, 1000 µM, BLD = below limit of detection",Bld
same,microsomal CLint at 1 µM,"[9]; liver microsomes, read-out: CLH",3.4 µL/min/mg
same,EC50,[10],> 1000 µM
same,EC20,[11],240 µM
same,solubility,"[21]; buffer, pH 6.5, 1000 µM, BLD = below limit of detection",Bld
same,microsomal CLint at 1 µM,[23],62 µL/min/mg
same,Activity,[25],inactive
